Compound activity: PubChem, several laboratories
Compounds with a hit are over-represented: about 1.9% of the library has one in this group of screens.
HGIII-sPLA2 inh: Blocks human group III sPLA2 activity; Q9NZ20; QFRET BODIPY PC-A2 liposome hydrolysis, fluorescence; inhibition, % at 12.2 µM; 370,000 compounds, 0.56% hits;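 active = inhibition above mean plus 3 SD of compounds lying within the high and low control bounds, cut at about 19% in these data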
PLCg1 inh: PLC-gamma1 (human) inhibition, primary screen; purified PLC-gamma1, fluorogenic substrate, fluorescence; 370,000 compounds, 0.84% hits; inhibition, % at 12.2 µM; AID 720700; in the data active = inhibition above about 9.5%
PLC-beta3 inh: inhibitors of human phospholipase C beta3. 370,000 compounds, 0.18% hits. AID 720704. Purified PLC-beta3, fluorogenic substrate, fluorescence. Q01970. inhibition, % at 12.2 µM; in the data active = inhibition above about 11%
proCasp7 act: counter-screen: procaspase-7 (human) activation. P55210. recombinant procaspase-7, Ac-DEVD-pNA absorbance 405 nm; D23A/D198A/D206A triple mutant, cannot self-cleave; scale: DMSO 0, 5 µM enzyme 100. activation, % at 8.5 µM. 330,000 compounds, 0.093% hits;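 active = percent activation above the screen-wide mean plus 3 SD, cut at about 25% in these data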
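Detection: p-Nitroaniline absorbance at 405 nm, read at 0 and 120 min; system: Uncleavable procaspase-7 mutant enzyme; evaluation: % activation from two-timepoint absorbance difference, scaled to controls; times: 1 h enzyme–compound preincubation and 2 h substrate reaction, both 25 °C; buffer or medium: Zinc-free HEPES pH 7.4 with 300 mM NaCl, 0.01% Triton X-100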
proCasp3 act: activators of human procaspase-3; P42574; recombinant procaspase-3 D3A, Ac-DEVD-pNA absorbance 405 nm; activation, % at 8.5 µM; 330,000 compounds, 0.11% hits; AID 463141;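 active = activation above the mean of all tested compounds plus 3 SD, cut at about 21% in these data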
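material = Procaspase-3 D3A mutant | probe or stimulus = Ac-DEVD-pNA | compound = single dose, 8.5 µM nominal compound, 0.8% DMSO | timing = 1 h preincubation, 2 h reaction | measured by = 405 nm absorbance of p-nitroaniline, reads at 0 and 120 min | benchmarks = DMSO-only low control, 5 µM PC-3 D3A high control | repeats = singlicate, each compound tested once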
Arr AP2 block: inhibitors of human beta-arrestin and AP2 interaction; FITC-arrestin peptide / GST-AP2 beads, flow cytometry; AP2 beta2 appendage carries R879A mutation; 340,000 compounds, 0.31% hits; inhibition, % at 10 µM;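 active = inhibition above a set limit, near 3 SD of compounds lacking own fluorescence, cut at about 54% in these data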
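System: GST-AP2 R879A glutathione beads; medium: PBS, Tween 20 0.05%, BSA 0.1%; reagent: fluorescein-tagged arrestin peptide at 50 nM final; schedule: pre-incubation 12 min, peptide binding 1 h, room temperature; detection: flow cytometry, FL1 (488/535 nm); read-out: inhibition as reduced fluorescein signal on beads, percent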
Arr AP2 CP1: human beta-arrestin and AP2 interaction inhibition, cherry pick | shares compounds with Arr AP2 block | GST-AP2 beads, FITC arrestin peptide binding, flow cytometry; GST-fused beta2-adaptin appendage, R879A mutant | inhibition, % at 10 µM | 1,300 compounds, 2% hits;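 active = inhibition above a set limit, roughly 3 SD of non-fluorescent compound noise, cut at about 38% in these data; inactive = inhibition at or below that limit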;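 note: loss of bead fluorescence from 50 nM FITC arrestin peptide bound to appendage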
GST-FITC bead: counter-screen for beta-arrestin AP2 inhibitors: GST-GSH bead binding. 1,300 compounds, 2% hits. inhibition, % at 10 µM. GST-fluorescein binding to GSH beads, fluorescence. shares compounds with Arr AP2 block;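 active = inhibition above 50%, about 3 SD of the inhibition seen with non-fluorescent compounds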;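 note: fluorescein maleimide labelled GST captured on 4 micron glutathione beads; higher means more loss of bead fluorescence from quenching or blocked binding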
Of the large screens only hits and unclear results are named; the others gave an inactive call (follow-up assays come after a bar, where shown).

O=C(CNC(=S)NC(=O)c1ccccc1Br)c1ccccc1	Arr AP2 block 102 | Arr AP2 CP1 inactive | GST-FITC bead inactive
CC(C)(C)N(Cc1cn(CC2CCCCC2)nn1)S(=O)(=O)c1ccc(F)cc1Br	none (no result: proCasp7 act, proCasp3 act, Arr AP2 block)
O=C(Nc1ccccc1)c1cccc(NC(=O)c2ccco2)c1	none
CCOC(=O)Cn1c(=O)oc2cc(S(=O)(=O)Nc3cc(Cl)ccc3OC)ccc21	none
O=C(Cc1cccs1)NCc1cccc(CNC(=O)Cc2cccs2)c1	none
O=Cc1ccc(Oc2cc(-c3ccccc3)nc(-c3ccccc3)n2)cc1	none
O=C1OCCN1C(=O)[C@H]1[C@H](c2ccc(Cl)cc2)C(c2ccccc2)=NN1c1ccccc1	none
CC(C)[C@H]1Cn2nncc2Cn2c3ccccc3c(=O)n21	none (no result: proCasp7 act, proCasp3 act, Arr AP2 block)
CCOc1ncccc1C(=O)Nc1cccc(S(=O)(=O)N2CCCCC2)c1	none | Arr AP2 CP1 inactive | GST-FITC bead inactive
COCCNC(=O)C(c1ccc(C)cc1)N(Cc1ccccc1)C(=O)CCC(=O)Nc1ccccn1 (stereo not drawn)	none
COc1ccccc1CNC(=O)CCNS(=O)(=O)c1cc(Br)cnc1N	none
CCNc1ccc2noc3c2c1C(=O)c1ccccc1-3	Arr AP2 block 63 | Arr AP2 CP1 inactive | GST-FITC bead 91
COc1ccc(C)cc1N(C(=O)c1snc(C(N)=O)c1N)C(C(=O)NC1CCCCC1)c1ccc(C)o1 (stereo not drawn)	Arr AP2 block 72 (no result: proCasp7 act, proCasp3 act) | Arr AP2 CP1 inactive | GST-FITC bead inactive
O=C(CSc1nc2c([nH]c3ccccc32)c(=O)n1-c1ccc(F)cc1)NCc1ccco1	Arr AP2 block 101 | Arr AP2 CP1 inactive | GST-FITC bead inactive
CCOc1ncccc1C(=O)Nc1cc(S(=O)(=O)N2CCCCC2)ccc1C	none | Arr AP2 CP1 inactive | GST-FITC bead inactive
Cc1cc(C(=O)NNC(=S)NCC2CCCO2)cs1 (stereo not drawn)	none
Cc1ccc(-n2c(SCC(=O)Nc3cc(C)on3)nc3c([nH]c4ccccc43)c2=O)cc1	Arr AP2 block 92 | Arr AP2 CP1 inactive | GST-FITC bead inactive
COC(=O)[C@]12C[C@H](CC(=O)N3CCC(c4ccccc4)CC3)C(=O)N(Cc3ccco3)C1=C[C@H](C(C)(C)C)O[C@@H]2C	none (no result: proCasp7 act, proCasp3 act, Arr AP2 block)
COc1ccc(S(=O)(=O)N2CCOCC2)cc1NC(=O)c1ccncc1	none | Arr AP2 CP1 inactive | GST-FITC bead inactive
COc1ccccc1C(=O)Nc1ccnn1C1CCN(Cc2ccccc2OCCO)CC1	none
O=C(OCC#CCSc1nnc(-c2cccc3ccccc23)o1)C1CC1	none (no result: proCasp7 act, proCasp3 act, Arr AP2 block)
CN1C2=N[C@@H](c3ccc4c(c3)OCO4)CC(=O)N2/C(=C\c2ccccc2)[C@H]1c1ccccc1	none (no result: proCasp7 act, proCasp3 act, Arr AP2 block)
COc1cc2c(cc1NC(=O)CN(C)Cc1cccc(OC)c1OC)oc1ccccc12	none | Arr AP2 CP1 inactive | GST-FITC bead inactive
CCOC(=O)C1=C(COC(=O)CCC(=O)c2ccc(C)cc2)NC(=O)NC1C (stereo not drawn)	none | Arr AP2 CP1 inactive | GST-FITC bead inactive
CCOC(=O)C1=NOC(C(=O)Nc2cc(C)cc(C)c2)(C(=O)C2CC2)C1 (stereo not drawn)	none (no result: proCasp7 act, proCasp3 act, Arr AP2 block)
COc1ccc(C2C(=O)c3ccccc3C2=O)cc1OC	Arr AP2 block 60.9 | Arr AP2 CP1 inactive | GST-FITC bead inactive
COc1ccc(NC(=O)N(CCN2CCCC2)Cc2cc3cc(OC)c(OC)cc3[nH]c2=O)cc1	Arr AP2 block 87 | Arr AP2 CP1 inactive | GST-FITC bead inactive
CN1C(=O)N(C)C2(c3ccccc3)NC(=O)NC12c1ccccc1 (stereo not drawn)	none
CCOc1ccc(S(=O)(=O)N2CCCCC2)cc1NC(=O)c1cccnc1OCC	none | Arr AP2 CP1 inactive | GST-FITC bead inactive
CCCCNC(=S)N/N=C/c1ccc(OCC(=O)Nc2c(C)cc(C)cc2C)c(OC)c1	Arr AP2 block 103 | Arr AP2 CP1 inactive | GST-FITC bead inactive
CC1CC(C)CN(CCCNC(=O)c2cc3c(=O)[nH]c4ccccc4c3n2C)C1 (stereo not drawn)	Arr AP2 block 60 | Arr AP2 CP1 inactive | GST-FITC bead inactive
COC(=O)c1ccccc1N/C=C1\CCc2c(c(C)nn2-c2ccccn2)C1=O	Arr AP2 block 56 | Arr AP2 CP1 55 | GST-FITC bead inactive
O=C(NCCc1ccccc1)C1CCC(=O)N(Cc2cccc(C(F)(F)F)c2)C1 (stereo not drawn)	none (no result: proCasp7 act, proCasp3 act) | Arr AP2 CP1 inactive | GST-FITC bead inactive
Cc1ccccc1CNC(=O)C1CCC(=O)N(Cc2cccc(F)c2)C1 (stereo not drawn)	none | Arr AP2 CP1 inactive | GST-FITC bead inactive
CCOC(=O)[C@H]1[C@H]2COc3cc(OC)ccc3[C@@H]2N2C(=O)c3ccc(F)cc3NC(=O)[C@@]12C	none
CCOC(=O)N1CCN(C(=O)CN(c2cccc(C)c2)S(=O)(=O)c2ccccc2)CC1	none
CC(C)Oc1ccc(CCNC(=O)C2CCC(=O)N(Cc3cccc(F)c3)C2)cc1 (stereo not drawn)	none | Arr AP2 CP1 inactive | GST-FITC bead inactive
N#Cc1cc(C(=O)c2ccccc2OCC(=O)Nc2ccccc2)cn(C2CCCCC2)c1=O	Arr AP2 block 108.3 | Arr AP2 CP1 72.4 | GST-FITC bead 191.3
CCOC(=O)C1=C(COC(=O)CCc2ccccc2)NC(=O)NC1C (stereo not drawn)	none | Arr AP2 CP1 inactive | GST-FITC bead inactive
Cc1ccc(-n2nnnc2SCC(=O)Nc2sc(C)c(C)c2C#N)cc1C	none
COc1ccc(NC(=O)c2ccc(=O)[nH]c2)cc1S(=O)(=O)N1CCOCC1	none (no result: proCasp7 act, proCasp3 act) | Arr AP2 CP1 inactive | GST-FITC bead inactive
CCCC1(c2ccccc2)NC(=O)N(CC(=O)Nc2ccc3c(c2)OCCO3)C1=O (stereo not drawn)	Arr AP2 block 65 | Arr AP2 CP1 inactive | GST-FITC bead inactive
NC1=NCC(O)=C1c1nc2ccccc2[nH]1	Arr AP2 block 66 | Arr AP2 CP1 inactive | GST-FITC bead inactive
Cc1ccc(N2C(=O)NC(NC(=O)C(C)(C)C)(C(F)(F)F)C2=O)cc1C (stereo not drawn)	Arr AP2 block 56 | Arr AP2 CP1 inactive | GST-FITC bead inactive
